From ChEMBL document CHEMBL1156649, “Benzoic acid derivatives from Piper species and their antiparasitic activity” (J Nat Prod, 2008)
Values after ≈ are worked out from the molar mass of the structure shown.

Columns and labels:
Type in all cases: functional, organism-based
[1] = test system: Leishmania amazonensis; test: Antileishmanial activity against Leishmania amazonensis PH8 promastigotes
Method in brief: (§1)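 Promastigotes grown at 28 °C in stationary culture, seeded at 1 × 10^4 per 100 µL well in RPMI 1640-based Leishmania medium. DMSO-dissolved samples added to give 100 µg/mL final and serial dilutions. IC50 = concentration causing 50% reduction in parasite viability. Pentamidine (10 µg/mL) positive control.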

[2] = test system: Leishmania braziliensis; test: Antileishmanial activity against Leishmania braziliensis 2903 promastigotes; method in brief: as §1
[3] = test system: Leishmania donovani; test: Antileishmanial activity against Leishmania donovani PP75 promastigotes; method in brief: as §1
[4] = test system: Trypanosoma cruzi; test: Antitrypanosomal activity against Trypanosoma cruzi Tulahuen
[5] = test system: Plasmodium falciparum; test: Antiplasmodial activity against chloroquine-sensitive Plasmodium falciparum F32-Tanzania
Method in brief: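 Culture per Trager and Jensen on glucose-enriched RPMI 1640 with 10% human serum at 37 °C. After 24 h, medium replaced with fresh medium containing compound at 0.1, 1 and 10 µg/mL, then incubated 48 h more. Blood smears on day 3; parasitemia compared with control. IC50 read graphically from concentration versus % inhibition. Chloroquine (0.1 µg/mL) positive control. Triplicate.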

Structure (SMILES) | IC50 [1] | IC50 [2] | IC50 [3] | IC50 [4] | IC50 [5]
COC(=O)c1ccc(O)c(CC=C(C)C)c1 | 74.4 µg/mL (≈ 338 µM) | 74.4 µg/mL (≈ 338 µM) | 62.5 µg/mL (≈ 284 µM) | > 20 µg/mL | 2.8 µg/mL (≈ 12.7 µM)
COC(=O)c1cc(O)c(O)c(CC=C(C)C)c1 | 18.2 µg/mL (≈ 77 µM) | 13.8 µg/mL (≈ 58.4 µM) | 18.5 µg/mL (≈ 78.3 µM) | 18.5 µg/mL (≈ 78.3 µM) | 4.1 µg/mL (≈ 17.4 µM)
C=C(C)C(O)Cc1cc(C(=O)OC)cc(O)c1O (racemic) | 89.5 µg/mL (≈ 355 µM) | 81.9 µg/mL (≈ 325 µM) | 81.9 µg/mL (≈ 325 µM) | 16.4 µg/mL (≈ 65 µM) | > 10 µg/mL
COc1c(/C=C/C(C)(C)O)cc(C(=O)O)cc1CC=C(C)C | > 100 µg/mL | 78.8 µg/mL (≈ 259 µM) | > 100 µg/mL | > 20 µg/mL | > 10 µg/mL
C=C(C)C(O)Cc1cc(C(=O)OC)ccc1O (stereo not given) | 78.2 µg/mL (≈ 331 µM) | 74.4 µg/mL (≈ 315 µM) | 86.9 µg/mL (≈ 368 µM) | 15.6 µg/mL (≈ 66 µM) | 10 µg/mL (≈ 42.3 µM)
C=C(C)C(O)Cc1cc(C(=O)O)cc(CC=C(C)C)c1O (racemic) | 67.6 µg/mL (≈ 233 µM) | 67.6 µg/mL (≈ 233 µM) | 67.3 µg/mL (≈ 232 µM) | > 20 µg/mL | > 10 µg/mL
CC(C)=CCc1cc(C(=O)O)cc(CC=C(C)C)c1O | 45.3 µg/mL (≈ 165 µM) | 34.1 µg/mL (≈ 124 µM) | 40 µg/mL (≈ 146 µM) | > 20 µg/mL | > 10 µg/mL
